Consider nine molecules from ChEMBL document CHEMBL4715736, “Identification of anticancer agents based on the thieno[2,3-b]pyridine and 1H-pyrazole molecular scaffolds” (2016).

Holding throughout (type): functional
One test deals with SK-MEL-28. Briefly: Growth inhibition of human SK-MEL-28 cells assessed as cell growth at 0.1 uM incubated for 48 hrs by sulforhodamine B assay relative to control. To be noted: read-out: Activity. (Sulforhodamine B stains cellular protein and so reports cell mass.)
In test [1] the test system is EKVX. Briefly: Growth inhibition of human EKVX cells assessed as cell growth at 10 uM incubated for 48 hrs by sulforhodamine B assay relative to control. To be noted: read-out: Activity.
Test [2] deals with EKVX. Nature of the test: Growth inhibition of human EKVX cells assessed as cell growth at 100 uM incubated for 48 hrs by sulforhodamine B assay relative to control. The note with it: read-out: Activity.
The subject of test [3] is HL-60(TB). Nature of the test: Growth inhibition of human HL-60(TB) cells assessed as cell growth at 100 uM incubated for 48 hrs by sulforhodamine B assay relative to control. The note with it: read-out: Activity. Summed up: (§1)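 Screened by the NCI Developmental Therapeutics Program on its panel of 60 human tumour cell lines. Compounds were first tested at a single 10 µM dose, and compounds active there went to dose-response curves. Growth is expressed relative to untreated control (100%). GI50 (50% of maximal proliferation inhibition) and TGI (total growth inhibition) were derived from the dose-response data.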

Test [4] deals with EKVX. Nature of the test: Growth inhibition of human EKVX cells assessed as cell growth at 0.1 uM incubated for 48 hrs by sulforhodamine B assay relative to control. To be noted: read-out: Activity.
The test system of test [5] is HL-60(TB). Briefly: Growth inhibition of human HL-60(TB) cells incubated for 48 hrs by sulforhodamine B assay. An outline of the steps:
as §1

For test [6], the system named is EKVX. Briefly: Growth inhibition of human EKVX cells incubated for 48 hrs by sulforhodamine B assay.
Test [7] relates to HL-60(TB). Briefly: Growth inhibition of human HL-60(TB) cells assessed as cell growth at 1 uM incubated for 48 hrs by sulforhodamine B assay relative to control. The note with it: read-out: Activity. Summed up: as §1
The subject of test [8] is EKVX. Briefly: Growth inhibition of human EKVX cells assessed as cell growth at 0.01 uM incubated for 48 hrs by sulforhodamine B assay relative to control. To be noted: read-out: Activity.
Test [9] relates to HL-60(TB). Briefly: Growth inhibition of human HL-60(TB) cells assessed as cell growth at 0.1 uM incubated for 48 hrs by sulforhodamine B assay relative to control. The note with it: read-out: Activity. An outline of the steps: as §1
The subject of test [10] is EKVX. Briefly: Growth inhibition of human EKVX cells assessed as cell growth at 1 uM incubated for 48 hrs by sulforhodamine B assay relative to control. To be noted: read-out: Activity.
The test system of test [11] is HL-60(TB). Nature of the test: Growth inhibition of human HL-60(TB) cells assessed as cell growth at 0.01 uM incubated for 48 hrs by sulforhodamine B assay relative to control. To be noted: read-out: Activity. Summed up: as §1

`Nc1c(C(=O)Nc2ccccc2)sc2nc3c(cc12)CN(Cc1ccccc1)CC3`: the growth at 0.1 µM with SK-MEL-28 was 93%.

Turning to `COc1ccc(S(=O)(=O)n2ccc(-c3ccc4c(c3)CCC(C)(C)O4)n2)cc1`, in the test on EKVX [1], the growth at 10 µM worked out at 51.6%.

With `Cc1cc(C)c(NC(=O)c2sc3nc4c(cc3c2N)CN(Cc2ccccc2)CC4)c(C)c1`, the growth at 0.1 µM in the test with SK-MEL-28 amounted to 97%.

Consider `CN1CCc2nc3sc(C(N)=O)c(N)c3c(-c3cccs3)c2C1`, for which the values for the growth at 100 µM with EKVX [2] and in the test on HL-60(TB) [3] were 5% and -19%, respectively. The growth at 0.1 µM with SK-MEL-28 was determined as 103%; in the test on EKVX [4] it was 92%; in the test with HL-60(TB) [9], 104%. Besides, the GI50 in the test with HL-60(TB) [5] amounted to 2.5 µM; in the test with EKVX [6] it was 3.54 µM. This molecule also returned an LC50 in the test on HL-60(TB) [5] above 100 µM. The TGI is 6.97 µM in the test with HL-60(TB) [5] and above 100 µM in the test on EKVX [6]. In addition, the CC50 in the test on EKVX [6] (read-out: LC50 (the source's name)) was above 100 µM. For the same molecule, the growth at 1 µM with HL-60(TB) [7] was determined as 95%; in the test with EKVX [10] it was 91%. Moreover, the growth at 0.01 µM came out at 100% in the test with EKVX [8] and 110% with HL-60(TB) [11]. For the same molecule, the growth at 10 µM in the test on EKVX [1] was found to be 17%.

For the molecule `COc1cccc(NC(=O)c2sc3nc4c(cc3c2N)CN(Cc2ccccc2)CC4)c1`, the growth at 0.1 µM with SK-MEL-28 is 99%.

As to `CCc1ccccc1NC(=O)c1sc2nc3c(cc2c1N)C(=O)CCC3`, the growth at 100 µM in the test with HL-60(TB) [3] is -5%. Moreover, in the test with SK-MEL-28, the growth at 0.1 µM turned out to be 79%. In addition, in the test on HL-60(TB) [5], the GI50 stood at 0.304 µM, the LC50 is above 100 µM and the TGI is 42 µM. In addition, in the test with HL-60(TB) [7], the growth at 1 µM turned out to be 6%. Also, in the test with HL-60(TB) [9], the growth at 0.1 µM worked out at 87%. Moreover, the growth at 0.01 µM in the test with HL-60(TB) [11] is 101%.

Regarding `Cc1ccc(NC(=O)c2sc3nc4c(cc3c2N)C(=O)CCC4)cc1C`, the growth at 100 µM in the test on HL-60(TB) [3] is -33%. Further, in the test with SK-MEL-28, the growth at 0.1 µM was determined as 87%. In the test with HL-60(TB) [5], this molecule had a GI50 of 0.36 µM, an LC50 above 100 µM and a TGI of 1.72 µM. Besides, the growth at 1 µM in the test with HL-60(TB) [7] was found to be 6%. In addition, the growth at 0.1 µM in the test on HL-60(TB) [9] stood at 105%. Further, the growth at 0.01 µM in the test on HL-60(TB) [11] was found to be 99%.

For `Cc1cccc(NC(=O)c2sc3nc4c(cc3c2N)C(=O)CCC4)c1`, in the test with SK-MEL-28, the growth at 0.1 µM is 66%.

As for `CCc1cccc(C)c1NC(=O)c1sc2nc3c(cc2c1N)C(=O)CCC3`, in the test with HL-60(TB) [3], the growth at 100 µM is -52%. Moreover, the growth at 0.1 µM with SK-MEL-28 amounted to 91%. Besides, in the test with HL-60(TB) [5], the GI50 was determined as 0.319 µM, the LC50 is at least 100 µM and the TGI was at least 100 µM. Moreover, in the test with HL-60(TB) [7], the growth at 1 µM worked out at 2%. In the test with HL-60(TB) [9], the growth at 0.1 µM amounted to 96%. In the test with HL-60(TB) [11], the growth at 0.01 µM turned out to be 96%.

As a reminder, the GI50 is the concentration that inhibits growth by half. A low value points to more potent growth inhibition. The LC50 is the concentration that kills 50% of the test population. By TGI is commonly meant the concentration at which net growth stops. A higher TGI goes with less potent growth arrest.
